High-throughput results: PubChem BioAssay, several laboratories
S1P4 agonist: activates the human S1P4 receptor. AID 1509. activation, % at 4.98 µM. S1P4-expressing cell line, agonist reporter assay. O95977. actives 0.35% (n = 220,000); in the data active = activation above about 11%;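 note: 0% = DMSO vehicle and 100% = reference agonist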
Target sequence (O95977 whole entry, looked up): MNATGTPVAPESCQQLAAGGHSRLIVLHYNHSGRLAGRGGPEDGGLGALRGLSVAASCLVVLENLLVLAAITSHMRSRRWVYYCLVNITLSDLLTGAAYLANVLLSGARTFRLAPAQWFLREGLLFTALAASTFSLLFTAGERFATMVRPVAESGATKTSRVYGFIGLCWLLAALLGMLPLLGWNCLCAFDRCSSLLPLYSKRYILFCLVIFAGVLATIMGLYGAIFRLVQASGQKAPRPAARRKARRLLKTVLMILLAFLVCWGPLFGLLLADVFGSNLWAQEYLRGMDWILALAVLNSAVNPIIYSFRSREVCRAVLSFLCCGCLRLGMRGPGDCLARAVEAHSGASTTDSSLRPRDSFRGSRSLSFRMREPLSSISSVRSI
S1P3 antagonist: blocks the human S1P3 receptor; Q99500; CHO S1P3 NFAT-BLA reporter, FRET fluorescence, antagonist mode; inhibition, % at 4.98 µM; actives 0.27% (n = 170,000); AID 485;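 active = inhibition above the plate cutoff, the mean inhibition of test wells on that plate plus 3 SD, cut at about 28% in these data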;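 note: cells challenged with S1P at its EC80 of 0.8 µM; blue over green emission ratio from cleaved BLA substrate after 4 h stimulation; 0% = S1P-stimulated wells and 100% = unstimulated DMSO-only wells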
L major viab: inhibitors of Leishmania major promastigote growth. Leishmania major promastigotes, resazurin fluorescence viability. inhibition, % at 10 µM. actives 9% (n = 200,000); in the data active = inhibition above about 50%;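 note: promastigotes grown with compound for 44 hours at 28 °C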
Mdm2 ligase inh: inhibitors of human Mdm2 E3 ubiquitin ligase. signal enhancement, % at 5 µM. cell-based MDM2 ubiquitination luciferase reporter, 2 h; 0 = plate control, 100 = twice control, blank-subtracted. AID 1230. actives 0.11% (n = 210,000). Q00987;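 active = signal enhancement of 30% or more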;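 note: luminescence tracks abundance of the self-degrading MDM2-luciferase fusion protein; higher signal means inhibition of MDM2 E3 ligase activity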
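Timing – 2 h compound exposure at 37 °C · Assay system – mammalian cells stably expressing self-ubiquitinating, self-degrading MDM2 E3–luciferase fusion · Amount – 2000 cells seeded into each well · Measure – % luminescence enhancement versus blank-corrected plate control mean · Measured by – SteadyLite luminescence, 15 min reagent step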
S1P4 antagonist: antagonists of human S1P4 receptor; O95977; S1P4-expressing cells, antagonist mode, reporter read-out; inhibition, % at 4.98 µM; actives 0.26% (n = 220,000); AID 1510; in the data active = inhibition above about 29%;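 note: 0% = wells stimulated with agonist and 100% = vehicle wells without agonist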
* = called active by the depositor; / = not tested or not shown. The full list was thinned out, with hits kept by preference.

SMILES | S1P4 agonist | S1P3 antagonist | L major viab | Mdm2 ligase inh | S1P4 antagonist
CCN(CC)CCCN1C(=O)CSC1c1ccc([N+](=O)[O-])cc1 (stereo not given) | 0 | -12 | 76* | -1 | -5
CC(C)(C)n1nnnc1C(c1cccnc1)N1CCN(c2ccccn2)CC1 (stereo not given) | 2 | -8 | 81* | -3 | -15
CCC(C)NS(=O)(=O)c1ccc(NC(=O)CCC2CCCCC2)cc1 (stereo not given) | -1 | / | -4 | -26 | -7
Cc1cccc(C)c1NC(=O)c1ccc([N+](=O)[O-])s1 | 3 | -20 | 99* | -17 | -13
Cc1cc(C)n(-c2nnc(C)n2/N=C/c2cc(Br)ccc2OCc2ccccc2)n1 | 2 | 27 | 89* | 17 | -4
Cc1cccc(NC(=S)NC(C)CCc2ccccc2)c1 (stereo not given) | -3 | 7 | 78* | -10 | 12
CC(=O)c1ccc(OCC(O)CN2CCN(CC(O)COc3ccc(C(C)=O)cc3)CC2)cc1 (stereo not given) | 2 | / | -8 | -6 | 3
O=C(Nc1nnc(-c2cccs2)o1)c1cccc(F)c1 | -1 | -9 | 94* | / | -1
COc1ccc(CNC(=O)c2c(N)n(CCCN3CCOCC3)c3nc4ccccc4nc23)cc1 | 7 | / | 87* | 12 | -1
O=C(Nc1ccc(-c2nc3ccc(NC(=O)c4cccs4)cc3[nH]2)cc1)c1cccs1 | 0 | / | -4 | -18 | -2
CCOC(=O)N1CCC(N2CCN(S(=O)(=O)c3ccc(C)cc3)CC2)CC1 | 1 | / | 85* | 0 | -3
COc1ccc(CCC(C)NCC2CCCCC2)cc1 (stereo not given) | 0 | 8 | 87* | -13 | -2
CCN(CC)S(=O)(=O)c1ccc(N2CCN(CCO)CC2)nc1 | 1 | 6 | 8 | -13 | 1
COC(=O)c1ccc2nc(C)cc(Nc3ccc(N(C)C)cc3)c2c1 | 1 | -12 | 67* | / | -2
Cc1cc([N+](=O)[O-])cc(C)c1OCC(=O)N/N=C/c1ccc(OC(=O)c2ccccc2)cc1 | 1 | 0 | -1 | -4 | 13
Cc1cc(C)c(OCC(O)CN2CCN(c3ccccn3)CC2)c(C)c1 (stereo not given) | 5 | -17 | -4 | -16 | -20
N/N=C1\CCCc2c1[nH]c1ccc([N+](=O)[O-])cc21 | 0 | -11 | / | -13 | -8
COc1cccc(C(=O)Nc2nc(-c3ccc(S(=O)(=O)N4CCOCC4)cc3)cs2)c1 | -3 | 13 | 92* | -14 | 9
O=C(/C(=C/O)N=Nc1ccccc1)c1cccs1 | 1 | -6 | 83* | -11 | -9
CCOC(=O)C1=C(Nc2ccccc2)CC(C)(O)C(C(=O)OCC)C1c1ccccc1 (stereo not given) | -2 | -14 | -1 | -10 | -17
COc1cc(C2CC(=O)N(c3ccc(C)cc3)C(=O)C2)cc(OC)c1OC | -1 | -3 | / | -7 | 6
CCN(CC)CC#CCOC(c1ccccc1)c1ccccc1 | -2 | -14 | 98* | -20 | -2
CCCN1C/C(=C/c2cccc([N+](=O)[O-])c2)C(=O)/C(=C/c2cccc([N+](=O)[O-])c2)C1 | 1 | / | 101* | 28 | -6
CCCCOc1ccc(-c2nnn(CC(=O)NCc3ccco3)n2)cc1 | -2 | -43 | 2 | -18 | -6
COCCOc1cc(Nc2nnc(C(F)(F)F)s2)c(Cl)cc1Cl | 1 | / | 63* | -1 | -15
SMILES | S1P4 agonist | S1P3 antagonist | L major viab | Mdm2 ligase inh | S1P4 antagonist
CCn1c(CNc2ccc(C(=O)O)cc2)nc2ccccc21 | 2 | / | -1 | -13 | -11
Cc1cc(C)cc(-n2nnnc2SCC(=O)Nc2cccc(NC(=O)c3ccco3)c2)c1 | -1 | -15 | 40 | -16 | -5
N#C/C(=C\c1cccc([N+](=O)[O-])c1)C(=O)NCc1cccnc1 | -1 | -13 | 41 | -18 | -10
CC(NC(=O)CCc1nnc(CCCc2ccccc2)o1)c1ccccc1 (stereo not given) | 0 | -11 | 76* | 19 | 2
CCOCCCn1c(=N)c(C(=O)NCCN2CCOCC2)cc2c(=O)n3cccc(C)c3nc21 | 6 | -22 | 61* | -16 | -22
CO/N=C/C=C1/N(C)c2ccccc2C1(C)C | 0 | -8 | 2 | 10 | 2
CN(C)CCC1Sc2ccccc2Oc2ccccc21 (stereo not given) | -2 | / | 100* | / | 25
COCCN1CCCC(CNCc2cn(C)nc2-c2ccc(Oc3ccccc3)cc2)C1 (stereo not given) | 1 | 4 | 95* | -4 | 3
N#C/C(=C\c1cccc([N+](=O)[O-])c1)C(=O)NCc1ccc(Cl)cc1 | 1 | -6 | 51* | 0 | -16
Cc1cc(NC(=O)c2ccc(S(=O)(=O)N3CCCC3)cc2)nc2c1c(=O)oc1ccccc12 | -3 | / | 16 | -7 | -13
Cc1onc(-c2ccccc2)c1C(=O)N/N=C/c1ccc([N+](=O)[O-])s1 | 0 | -2 | 100* | 1 | -26
COc1ccccc1CNc1ccc([N+](=O)[O-])cc1C | 1 | -19 | 19 | -3 | -11
CCCN1CCC(N2CCN(c3cccc(C(F)(F)F)c3)CC2)CC1 | 0 | 2 | 100* | -12 | -7
O=Cc1c(OCc2ccccc2)ccc2ccccc12 | 0 | -5 | 82* | -4 | -18
Cc1ccc(NC2=C/C(=N/S(=O)(=O)c3cccs3)c3ccccc3C2=O)cc1 | 2 | -5 | 99* | -6 | -17
N#Cc1c(-c2ccccc2)nc2n1CCS2 | -1 | -6 | -5 | -11 | -11
CCOc1ccc(N(CC(=O)N/N=C/c2ccc(OC(C)C)cc2)S(C)(=O)=O)cc1 | 1 | -16 | -4 | 5 | -7
COc1cccc(C(=O)C2CCCN(Cc3cn(CC(N)=O)c4ccccc34)C2)c1 (stereo not given) | 1 | -2 | 13 | -9 | -18
Cc1c(C(=O)Nc2ccccc2-c2ccccc2)cccc1[N+](=O)[O-] | 1 | / | 0 | -24 | -24
CN1C2C=C(N(CCc3c[nH]c4ccccc34)C(=O)c3ccc(Cl)cc3)CC1CC2 (stereo not given) | -1 | / | 101* | -13 | 10
O=C(COC(=O)CCCN=C1NS(=O)(=O)c2ccccc21)NC(=O)NC1CCCC1 | 1 | -25 | -6 | -1 | -4
CC(C(=O)Nc1ccccc1Br)c1ccc([N+](=O)[O-])cc1 (stereo not given) | -1 | 6 | -3 | -13 | -9
OCCN1CCN(CCCc2c3c(cc4c2CCC4)CCC3)CC1 | 1 | 1 | 86* | 5 | -23
CCc1ccc(-c2cn(-c3nc(C)cc(C)n3)c(=N)o2)cc1 | -1 | -3 | 4 | -19 | 1
CN(C)c1ccc(-c2n[nH]c(=S)n2-c2ccccc2)cc1 | 1 | -21 | 18 | -12 | 1
CC(NC(=O)c1c(Cl)cnn1C)C1CCCO1 (stereo not given) | 0 | -2 | / | -8 | -8
N#Cc1c(-c2ccccc2)c(-c2ccccc2)n(Cc2ccco2)c1NC(=O)c1cccs1 | 2 | / | 62* | -17 | -3
CC(=O)Nc1ccc(N(C(=O)c2ccco2)C(C(=O)NC2CCCC2)c2ccc(N3CCOCC3)cc2)cc1 (stereo not given) | 0 | -23 | -3 | 2 | -16
